Measurements as given in ChEMBL document CHEMBL1126177, “Synthesis and biological evaluation of N alpha-(5-deaza-5,6,7,8-tetrahydropteroyl)-L-ornithine” (J Med Chem, 1992).
pIC50: −log10 of the molar value.

Legend:
[1] = tested on: MCF7; assay: In vitro effect on 5-methyltetrahydrofolate (5-CH3-THF) in MCF-7 cells at 50 uM(control=0.7); Folate pools; assay type: functional, Homo sapiens
[2] = tested on: MCF7; assay: In vitro effect on dihydrofolate (DHF) in MCF-7 cells at 50 uM (control=0.2); Folate pools; assay type: functional, Homo sapiens
[3] = tested on: MCF7; assay: In vitro effect on folic acid (FA) in MCF-7 cells at 100 uM (control= 0.0); Folate pools; assay type: functional, Homo sapiens
[4] = biological target: Bifunctional purine biosynthesis protein ATIC (Homo sapiens) (UniProt P31939); assay: Compound was evaluated for the inhibition of 5-aminoimidazole-4-carboxamide ribonucleotide transformylase obtained from human at 100 uM
Chain of Bifunctional purine biosynthesis protein ATIC (Homo sapiens) (P31939 whole entry, looked up): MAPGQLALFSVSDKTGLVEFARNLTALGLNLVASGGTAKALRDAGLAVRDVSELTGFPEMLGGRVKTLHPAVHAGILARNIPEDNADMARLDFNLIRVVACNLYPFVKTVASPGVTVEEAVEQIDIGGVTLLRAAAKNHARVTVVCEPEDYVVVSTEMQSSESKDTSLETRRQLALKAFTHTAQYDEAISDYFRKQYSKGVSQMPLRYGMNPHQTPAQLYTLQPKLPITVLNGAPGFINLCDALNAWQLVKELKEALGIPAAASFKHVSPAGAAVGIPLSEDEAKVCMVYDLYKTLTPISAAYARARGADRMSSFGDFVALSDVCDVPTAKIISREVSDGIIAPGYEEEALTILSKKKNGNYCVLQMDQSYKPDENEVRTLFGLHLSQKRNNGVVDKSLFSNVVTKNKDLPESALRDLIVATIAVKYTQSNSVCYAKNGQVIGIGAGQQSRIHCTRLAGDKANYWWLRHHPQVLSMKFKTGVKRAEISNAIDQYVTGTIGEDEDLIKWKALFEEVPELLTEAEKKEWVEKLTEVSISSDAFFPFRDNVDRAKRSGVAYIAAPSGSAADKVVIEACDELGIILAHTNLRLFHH
Outline: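 AICAR transformylase partially purified from human MOLT-4 cells by a modified literature procedure. Activity was followed with a continuous spectrophotometric assay.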

[5] = tested on: MCF7; assay: In vitro effect on dihydrofolate (DHF) in MCF-7 cells at 100 uM (control= 0.2); Folate pools; assay type: functional, Homo sapiens
[6] = tested on: MCF7; assay: In vitro effect on 10-formyldihydrofolate (10-CHO-DHF) in MCF-7 cells at 100 uM (control= 0.2); Folate pools; assay type: functional, Homo sapiens
[7] = tested on: MCF7; assay: In vitro effect on 10-formyldihydrofolate (10-CHO-DHF) in MCF-7 cells at 50 uM (control= 0.2); Folate pools; assay type: functional, Homo sapiens
[8] = tested on: MCF7; assay: In vitro effect on total folates in MCF-7 cells at 50 uM (control= 4.0); Folate pools; assay type: functional, Homo sapiens
[9] = tested on: MCF7; assay: In vitro effect on tetrahydrofolate (THF) in MCF-7 cells at 50 uM (control=1.0); Folate pools; assay type: functional, Homo sapiens
[10] = tested on: MCF7; assay: In vitro effect on 10-formyltetrahydrofolate (10-CHO-THF) in MCF-7 cells at 100 uM (control= 1.7); Folate pools; assay type: functional, Homo sapiens
[11] = biological target: T1, Dihydrofolate reductase (Homo sapiens, UniProt P00374); assay: Compound was evaluated for the inhibition of dihydrofolate reductase obtained from human; details: read-out: I50
T1 sequence (P00374 whole entry): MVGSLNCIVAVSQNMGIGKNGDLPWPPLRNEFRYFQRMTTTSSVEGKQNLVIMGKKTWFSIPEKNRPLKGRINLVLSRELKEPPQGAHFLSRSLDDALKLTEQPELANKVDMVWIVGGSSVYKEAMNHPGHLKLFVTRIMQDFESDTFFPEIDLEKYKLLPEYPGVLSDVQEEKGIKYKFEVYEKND

[12] = tested on: MCF7; assay: In vitro effect on 5-formyltetrahydrofolate (5-CHO-THF) in MCF-7 cells at 100 uM (control= 0.1); Folate pools; assay type: functional, Homo sapiens
[13] = tested on: MCF7; assay: In vitro effect on 5-formyltetrahydrofolate (5-CHO-THF) in MCF-7 cells at 50 uM(control=0.1); Folate pools; assay type: functional, Homo sapiens
[14] = tested on: MCF7; assay: In vitro effect on folic acid (FA) in MCF-7 cells at 50 uM (control= 0.0); Folate pools; assay type: functional, Homo sapiens
[15] = tested on: MCF7; assay: In vitro effect on 10-formyltetrahydrofolate (10-CHO-THF) in MCF-7 cells at 50 uM (control= 1.7); Folate pools; assay type: functional, Homo sapiens
[16] = tested on: MCF7; assay: In vitro effect on tetrahydrofolate (THF) in MCF-7 cells at 100 uM(control= 1.0); Folate pools; assay type: functional, Homo sapiens
[17] = tested on: MCF7; assay: In vitro effect on total folates in MCF-7 cells at 100 uM(control= 4.0); Folate pools; assay type: functional, Homo sapiens
[18] = tested on: MCF7; assay: In vitro effect on 10-formylfolic acid (10-CHO-FA) in MCF-7 cells at 100 uM(control= 0.1); Folate pools; assay type: functional, Homo sapiens
[19] = biological target: Thymidylate synthase (Homo sapiens, UniProt P04818); assay: Compound was evaluated for the inhibition of thymidylate synthase obtained from human; details: read-out: I50
Chain of Thymidylate synthase (P04818 whole entry): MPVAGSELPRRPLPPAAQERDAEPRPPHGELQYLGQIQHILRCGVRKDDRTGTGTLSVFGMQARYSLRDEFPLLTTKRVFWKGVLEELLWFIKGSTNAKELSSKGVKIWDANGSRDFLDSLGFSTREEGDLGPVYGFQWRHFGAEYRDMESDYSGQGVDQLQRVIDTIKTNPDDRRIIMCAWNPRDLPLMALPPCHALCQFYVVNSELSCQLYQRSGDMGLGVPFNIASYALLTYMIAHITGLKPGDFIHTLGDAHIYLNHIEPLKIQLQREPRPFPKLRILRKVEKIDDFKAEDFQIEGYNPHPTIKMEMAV
Outline: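 Human thymidylate synthase came from an SV40-transformed fibroblast line, cloned and expressed in E. coli, and purified to homogeneity by affinity chromatography. Activity was measured by the ³H-release method.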

[20] = tested on: MCF7; assay: In vitro effect on 5-methyltetrahydrofolate (5-CH3-THF) in MCF-7 cells at 100 uM (control= 0.7); Folate pools; assay type: functional, Homo sapiens
[21] = tested on: MCF7; assay: In vitro effect on 10-formylfolic acid (10-CHO-FA) in MCF-7 cells at 50 uM(control= 0.1); Folate pools; assay type: functional, Homo sapiens
[22] = tested on: MCF7; assay: In vitro effect on total folates in MCF-7 cells at 1 uM(control= 4.0); Folate pools; assay type: functional, Homo sapiens
[23] = tested on: MCF7; assay: In vitro effect on folic acid (FA) in MCF-7 cells at 1 uM(control= 0.0); Folate pools; assay type: functional, Homo sapiens
[24] = tested on: MCF7; assay: In vitro effect on 10-formyldihydrofolate (10-CHO-DHF) in MCF-7 cells at 1 uM(control= 0.2); Folate pools; assay type: functional, Homo sapiens
[25] = tested on: MCF7; assay: In vitro effect on dihydrofolate (DHF) in MCF-7 cells at 1 uM(control= 0.2); Folate pools; assay type: functional, Homo sapiens
[26] = tested on: MCF7; assay: In vitro effect on 5-formyltetrahydrofolate (5-CHO-THF) in MCF-7 cells at 1 uM(control= 0.1); Folate pools; assay type: functional, Homo sapiens
[27] = tested on: MCF7; assay: In vitro effect on tetrahydrofolate (THF) in MCF-7 cells at 1 uM(control= 1.0); Folate pools; assay type: functional, Homo sapiens
[28] = tested on: MCF7; assay: In vitro effect on 10-formylfolic acid (10-CHO-FA) in MCF-7 cells at 1 uM(control= 0.1); Folate pools; assay type: functional, Homo sapiens
[29] = tested on: MCF7; assay: In vitro effect on 5-methyltetrahydrofolate (5-CH3-THF) in MCF-7 cells at 1 uM(control= 0.7); Folate pools; assay type: functional, Homo sapiens
[30] = tested on: MCF7; assay: In vitro effect on 10-formyltetrahydrofolate (10-CHO-THF) in MCF-7 cells at 1 uM(control= 1.7); Folate pools; assay type: functional, Homo sapiens

## NCCCC(NC(=O)c1ccc(NCC2CNc3nc(N)nc(O)c3C2)cc1)C(=O)O (stereo not given)
[1]
  Activity: 0.6 pM (10e6*cells)-1
[2]
  Activity: 0.2 pM (10e6*cells)-1
[3]
  Activity: 0 pM (10e6*cells)-1
[4]
  inhibition: 16%
[5]
  Activity: 0.2 pM (10e6*cells)-1
[6]
  Activity: 0.3 pM (10e6*cells)-1
[7]
  Activity: 0.3 pM (10e6*cells)-1
[8]
  Activity: 4.1 pM (10e6*cells)-1
[9]
  Activity: 1 pM (10e6*cells)-1
[10]
  Activity: 1.7 pM (10e6*cells)-1
[11]
  pIC50: 5.70
[12]
  Activity: 0.1 pM (10e6*cells)-1
[13]
  Activity: 0.2 pM (10e6*cells)-1
[14]
  Activity: 0 pM (10e6*cells)-1
[15]
  Activity: 1.8 pM (10e6*cells)-1
[16]
  Activity: 0.9 pM (10e6*cells)-1
[17]
  Activity: 3.9 pM (10e6*cells)-1
[18]
  Activity: 0.1 pM (10e6*cells)-1
[19]
  pIC50: 3.33
[20]
  Activity: 0.6 pM (10e6*cells)-1
[21]
  Activity: 0.2 pM (10e6*cells)-1

## CN(Cc1cnc2nc(N)nc(N)c2n1)c1ccc(C(=O)N[C@@H](CCC(=O)O)C(=O)O)cc1 [METHOTREXATE]
[22]
  Activity: 4.1 pM (10e6*cells)-1
[23]
  Activity: 0.1 pM (10e6*cells)-1
[24]
  Activity: 0.6 pM (10e6*cells)-1
[25]
  Activity: 1.6 pM (10e6*cells)-1
[26]
  Activity: 0.1 pM (10e6*cells)-1
[27]
  Activity: 0.4 pM (10e6*cells)-1
[28]
  Activity: 0.3 pM (10e6*cells)-1
[29]
  Activity: 0.1 pM (10e6*cells)-1
[30]
  Activity: 0.8 pM (10e6*cells)-1
